ChEMBL document CHEMBL1155281, “Synthesis, spectroscopic characterization and antibacterial activity of new cobalt(II) complexes of unsymmetrical tetradentate (OSN2) Schiff base ligands” (2009)
Values after ≈ are worked out from the molar mass of the structure shown.

Legend:
Staphylococcus aureus [1] = assay: Antibacterial activity against Staphylococcus aureus RITCC 1885 at 100 ul after overnight incubation by agar well diffusion method; format: functional
Method in brief: (§1)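 Agar well diffusion. Inoculum came from a 12 h, 37 °C enrichment culture in 1 ml Mueller–Hinton broth and was spread on Mueller–Hinton agar. Wells cut with a 6 mm cork borer and filled with 100 µL of compound solution; methanol blank. Incubated overnight at 37 °C, then inhibition zone diameter measured. Triplicate, averaged.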

Pseudomonas aeruginosa [2] = assay: Antibacterial activity against Pseudomonas aeruginosa RITCC 1547 after 24 hrs by macrodilution broth susceptibility assay; format: functional; settings: RITCC 1547, 24 h
Method in brief: (§2)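 Macro-dilution broth series of 12 tubes, each holding 1 ml Mueller–Hinton broth. Tube one received 1 ml of 100 mg/ml test solution, then serial dilution down the series. Added 1 ml bacterial suspension matched to 0.5 McFarland (1.5 ×10⁸ cfu/ml). Incubated 37 °C for 24 h. MIC taken as the last tube without turbidity.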

Streptococcus agalactiae [3] = assay: Antibacterial activity against Streptococcus agalactiae RITCC 1913 at 100 ul after overnight incubation by agar well diffusion method; format: functional; method in brief: as §1
Klebsiella pneumoniae [4] = assay: Antibacterial activity against Klebsiella pneumoniae RITCC 1249 after 24 hrs by macrodilution broth susceptibility assay; format: functional; settings: RITCC 1249, 24 h; method in brief: as §2
Bacillus anthracis [5] = assay: Antibacterial activity against Bacillus anthracis RITCC 1036 after 24 hrs by macrodilution broth susceptibility assay; format: functional; settings: RITCC 1036, 24 h
Klebsiella pneumoniae [6] = assay: Antibacterial activity against Klebsiella pneumoniae RITCC 1249 at 100 ul after overnight incubation by agar well diffusion method; format: functional; method in brief: as §1
Streptococcus pyogenes [7] = assay: Antibacterial activity against Streptococcus pyogenes RITCC 1940 after 24 hrs by macrodilution broth susceptibility assay; format: functional; settings: RITCC 1940, 24 h; method in brief: as §2
Pseudomonas aeruginosa [8] = assay: Antibacterial activity against Pseudomonas aeruginosa RITCC 1547 at 100 ul after overnight incubation by agar well diffusion method; format: functional; method in brief: as §1
Streptococcus agalactiae [9] = assay: Antibacterial activity against Streptococcus agalactiae RITCC 1913 after 24 hrs by macrodilution broth susceptibility assay; format: functional; settings: RITCC 1913, 24 h; method in brief: as §2
Staphylococcus aureus [10] = assay: Antibacterial activity against Staphylococcus aureus RITCC 1885 after 24 hrs by macrodilution broth susceptibility assay; format: functional; settings: RITCC 1885, 24 h; method in brief: as §2
Bacillus anthracis [11] = assay: Antibacterial activity against Bacillus anthracis RITCC 1036 at 100 ul after overnight incubation by agar well diffusion method; format: functional
Streptococcus pyogenes [12] = assay: Antibacterial activity against Streptococcus pyogenes RITCC 1940 at 100 ul after overnight incubation by agar well diffusion method; format: functional; method in brief: as §1
Bacillus anthracis [13] = assay: Antibacterial activity against Bacillus anthracis RITCC 1036 at 10 ug after overnight incubation by agar well diffusion method; format: functional, organism-based
Klebsiella pneumoniae [14] = assay: Antibacterial activity against Klebsiella pneumoniae RITCC 1249 at 10 ug after overnight incubation by agar well diffusion method; format: functional, organism-based
Method in brief: (§3)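 Bacteria were enriched in 1 ml Mueller–Hinton broth at 37 °C for 12 h, then cultured on Mueller–Hinton agar. Wells were cut with a 6 mm cork borer and filled with test solution, with gentamicine as the standard antibiotic. Plates were incubated overnight at 37 °C and inhibition-zone diameters were measured. Values are the average of triplicates. A methanol-only blank was included.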

Streptococcus pyogenes [15] = assay: Antibacterial activity against Streptococcus pyogenes RITCC 1940 at 10 ug after overnight incubation by agar well diffusion method; format: functional, organism-based; method in brief: as §3

Compound | inhibition zone (IZ) (Staphylococcus aureus [1]) [mm] | MIC (Pseudomonas aeruginosa [2]) [mg/mL] | inhibition zone (IZ) (Streptococcus agalactiae [3]) [mm] | MIC (Klebsiella pneumoniae [4]) [mg/mL] | MIC (Bacillus anthracis [5]) [mg/mL] | inhibition zone (IZ) (Klebsiella pneumoniae [6]) [mm] | MIC (Streptococcus pyogenes [7]) [mg/mL] | inhibition zone (IZ) (Pseudomonas aeruginosa [8]) [mm] | MIC (Streptococcus agalactiae [9]) [mg/mL] | MIC (Staphylococcus aureus [10]) [mg/mL] | inhibition zone (IZ) (Bacillus anthracis [11]) [mm] | inhibition zone (IZ) (Streptococcus pyogenes [12]) [mm] | inhibition zone (IZ) (Bacillus anthracis [13]) [mm] | inhibition zone (IZ) (Klebsiella pneumoniae [14]) [mm] | inhibition zone (IZ) (Streptococcus pyogenes [15]) [mm]
Oc1ccc(Br)cc1/C=N/CCSCCc1ccccn1 | 40 | 25 (≈ 68.4 mM) | 50 | 12.5 (≈ 34.2 mM) | 3.12 (≈ 8.55 mM) | 30 | 6.25 (≈ 17.1 mM) | 20 | 3.12 (≈ 8.55 mM) | 6.25 (≈ 17.1 mM) | 50 | 40 |  |  | 
COc1ccc(O)c(/C=N/CCSCCc2ccccn2)c1 | 10 | 50 (≈ 158 mM) | 20 | 25 (≈ 79 mM) | 25 (≈ 79 mM) | 20 | 6.25 (≈ 19.8 mM) | 10 | 25 (≈ 79 mM) | 50 (≈ 158 mM) | 20 | 40 |  |  | 
GENTAMICIN |  |  |  |  |  |  |  |  |  |  |  |  | 32 | 20 | 20
O=[N+]([O-])c1ccc(O)c(/C=N/CCSCCc2ccccn2)c1 | 20 | 25 (≈ 75.4 mM) | 30 | 25 (≈ 75.4 mM) | 25 (≈ 75.4 mM) | 20 | 6.25 (≈ 18.9 mM) | 20 | 12.5 (≈ 37.7 mM) | 25 (≈ 75.4 mM) | 20 | 40 |  |  | 
